{
  "source": "ChEMBL document CHEMBL1121796",
  "about": "“Bioactivation of the antitumor drugs 9-hydroxyellipticine and derivatives by a peroxidase-hydrogen peroxide system” (1981)",
  "key": {"Mus musculus [1]": {"tested_on": "Mus musculus", "assay": "Increase in life span over controls (10e5 cells) in mice after intraperitoneal treatment of the compound.", "assay_type": "functional", "parameters": "concentration or dose not given beside the values", "procedure,_shortened": "(§1)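 DBA/2 mice were inoculated with 10⁵ L1210 leukemia cells and given a single intraperitoneal injection of drug. Survival was compared with untreated controls as increase in life span, ILS = [(T − C)/C] × 100. An antitumor effect was counted significant at ILS ≥ 25%.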"}, "L1210 [2]": {"tested_on": "L1210", "assay": "Compound was tested for its cytotoxic activity against murine leukemia L1210 cells in mice after intraperitoneal treatment, expressed as LD0 (highest nonlethal dose).", "assay_type": "functional, Mus musculus", "procedure,_shortened": "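Highest nonlethal dose (LD0) found for each drug after a single intraperitoneal injection into DBA/2 or Swiss mice.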"}, "[3]": {"biological_target": "Myeloperoxidase (Homo sapiens) (UniProt P05164)", "assay": "The effect on NADH oxidation in the presence of MPO-H2O2."}, "[4]": {"biological_target": "Myeloperoxidase (Homo sapiens) (UniProt P05164)", "assay": "he effect on oxygen consumed in the presence of MPO-H2O2."}, "L1210 [5]": {"tested_on": "L1210", "assay": "Compound was tested for its antitumor activity against murine leukemia L1210 cells in vitro, expressed as ID50", "assay_type": "functional", "settings": "Mus musculus, read-out: ID50 (the source's name)", "procedure,_shortened": "(§2)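 L1210 murine leukemia cells were grown in culture with drug for 48 h. ID50 is the drug concentration that cuts the rate of cell multiplication by 50% compared with untreated controls.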"}, "L1210 [6]": {"tested_on": "L1210", "assay": "The compound is tested for its cytotoxic activity against murine leukemia L1210 cells in mice after intraperitoneal treatment, expressed as LD0 (highest nonlethal dose).", "assay_type": "functional, Mus musculus"}, "L1210 [7]": {"tested_on": "L1210", "assay": "The compound is tested for its antitumor activity against murine leukemia L1210 cells in vitro, expressed as ID50", "assay_type": "functional", "settings": "Mus musculus, read-out: ID50 (the source's name)", "procedure,_shortened": "as §2"}, "[8]": {"biological_target": "Myeloperoxidase (Homo sapiens) (UniProt P05164)", "assay": "The effect on oxygen consumed in the presence of MPO-H2O2."}, "[9]": {"biological_target": "Myeloperoxidase (Homo sapiens) (UniProt P05164)", "assay": "The effect on NADH oxidation in the presence of MPO-H2O2 without the compound at pH 8.3"}, "[10]": {"biological_target": "Myeloperoxidase (Homo sapiens) (UniProt P05164)", "assay": "The effect on oxygen uptake in the presence of MPO-H2O2 at pH 7.4"}, "[11]": {"biological_target": "Myeloperoxidase (Homo sapiens) (UniProt P05164)", "assay": "The effect on NADH oxidation in the presence of MPO-H2O2 without the compound"}, "[12]": {"biological_target": "Myeloperoxidase (Homo sapiens) (UniProt P05164)", "assay": "The effect on oxygen uptake in the presence of MPO-H2O2 at pH 6.8"}, "[13]": {"biological_target": "Myeloperoxidase (Homo sapiens) (UniProt P05164)", "assay": "The effect on oxygen uptake in the presence of MPO-H2O2 at pH 8.3"}, "[14]": {"biological_target": "Myeloperoxidase (Homo sapiens) (UniProt P05164)", "assay": "The effect on oxygen uptake in the presence of MPO-H2O2 at pH 7.8"}, "[15]": {"biological_target": "Myeloperoxidase (Homo sapiens) (UniProt P05164)", "assay": "The effect on NADH oxidation in the presence of MPO-H2O2 without compound at pH 7.8"}, "[16]": {"biological_target": "Myeloperoxidase (Homo sapiens) (UniProt P05164)", "assay": "The effect on oxygen uptake in the presence of MPO-H2O2 without the compound at pH 7.4"}, "[17]": {"biological_target": "Myeloperoxidase (Homo sapiens) (UniProt P05164)", "assay": "The effect on oxygen uptake in the presence of MPO-H2O2 without the compound at pH 7.8"}, "[18]": {"biological_target": "Myeloperoxidase (Homo sapiens) (UniProt P05164)", "assay": "The effect on NADH oxidation in the presence of MPO-H2O2 at pH 7.4"}, "[19]": {"biological_target": "Myeloperoxidase (Homo sapiens) (UniProt P05164)", "assay": "The effect on NADH oxidation in the presence of MPO-H2O2 at pH 6.8"}, "[20]": {"biological_target": "Myeloperoxidase (Homo sapiens) (UniProt P05164)", "assay": "The effect on oxygen uptake in the presence of MPO-H2O2 without the compound at pH 6.0"}, "[21]": {"biological_target": "Myeloperoxidase (Homo sapiens) (UniProt P05164)", "assay": "The effect on NADH oxidation in the presence of MPO-H2O2 at pH 7.8"}, "[22]": {"biological_target": "Myeloperoxidase (Homo sapiens) (UniProt P05164)", "assay": "The effect on NADH oxidation in the presence of MPO-H2O2 without the compound at pH 6.0"}, "[23]": {"biological_target": "Myeloperoxidase (Homo sapiens) (UniProt P05164)", "assay": "The effect on NADH oxidation in the presence of MPO-H2O2.", "remark": "listed apart in the source"}, "[24]": {"biological_target": "Myeloperoxidase (Homo sapiens) (UniProt P05164)", "assay": "The effect on oxygen uptake in the presence of MPO-H2O2 without the compound at pH 8.3"}, "[25]": {"biological_target": "Myeloperoxidase (Homo sapiens) (UniProt P05164)", "assay": "The effect on oxygen uptake in the presence of MPO-H2O2 without the compound at pH 6.8"}, "[26]": {"biological_target": "Myeloperoxidase (Homo sapiens) (UniProt P05164)", "assay": "The effect on NADH oxidation in the presence of MPO-H2O2 without compound at pH 7.4"}, "[27]": {"biological_target": "Myeloperoxidase (Homo sapiens) (UniProt P05164)", "assay": "The effect on NADH oxidation in the presence of MPO-H2O2 at pH 8.3"}, "[28]": {"biological_target": "Myeloperoxidase (Homo sapiens) (UniProt P05164)", "assay": "The effect on NADH oxidation in the presence of MPO-H2O2 at pH 6.0"}, "[29]": {"biological_target": "Myeloperoxidase (Homo sapiens) (UniProt P05164)", "assay": "The effect on oxygen uptake in the presence of MPO-H2O2 at pH 6.0"}, "Mus musculus [30]": {"tested_on": "Mus musculus", "assay": "Increase in life span over control (10e5 cells) in mice after intraperitoneal treatment of the compound.", "assay_type": "functional", "procedure,_shortened": "as §1"}},
  "data": [
    {"smiles": "Cc1c2cc[n+](C)cc2c(C)c2c1[nH]c1ccccc12", "values": [
      {"measurement": "ILS", "setting": "Mus musculus [1]", "value": 18, "unit": "%"},
      {"measurement": "LD0", "setting": "L1210 [2]", "value": 12.5, "unit": "mg/kg"},
      {"measurement": "NADH oxidized", "setting": "[3]", "value": 0, "unit": "nM/min"},
      {"measurement": "Oxygen consumed", "setting": "[4]", "value": 0, "unit": "nM/min"},
      {"measurement": "IC50", "setting": "L1210 [5]", "value": 1680, "unit": "nM"}
    ]},
    {"smiles": "COc1ccc2[nH]c3c(C)c4ccncc4c(C)c3c2c1", "values": [
      {"measurement": "ILS", "setting": "Mus musculus [1]", "value": 70, "unit": "%"},
      {"measurement": "LD0", "setting": "L1210 [6]", "value": 70, "unit": "mg/kg"},
      {"measurement": "IC50", "setting": "L1210 [7]", "value": 600, "unit": "nM"},
      {"measurement": "NADH oxidized", "setting": "[3]", "value": 0.22, "unit": "nM/min"},
      {"measurement": "Oxygen consumed", "setting": "[8]", "value": 0, "unit": "nM/min"}
    ]},
    {"smiles": "Cc1c2ccncc2c(C)c2c1[nH]c1ccc(O)cc12", "values": [
      {"measurement": "ILS", "setting": "Mus musculus [1]", "value": 53, "unit": "%"},
      {"measurement": "NADH oxidation", "setting": "[9]", "value": 0, "unit": "nM/min"},
      {"measurement": "Oxygen uptake", "setting": "[10]", "value": 0, "unit": "nM/min"},
      {"measurement": "NADH oxidation", "setting": "[11]", "value": 0.5, "unit": "nM/min"},
      {"measurement": "Oxygen uptake", "setting": "[12]", "value": 0, "unit": "nM/min"},
      {"measurement": "LD0", "setting": "L1210 [2]", "value": 50, "unit": "mg/kg"},
      {"measurement": "Oxygen uptake", "setting": "[13]", "value": 0, "unit": "nM/min"},
      {"measurement": "Oxygen uptake", "setting": "[14]", "value": 0, "unit": "nM/min"},
      {"measurement": "NADH oxidation", "setting": "[15]", "value": 0, "unit": "nM/min"},
      {"measurement": "Oxygen uptake", "setting": "[16]", "value": 0, "unit": "nM/min"},
      {"measurement": "Oxygen uptake", "setting": "[17]", "value": 0, "unit": "nM/min"},
      {"measurement": "NADH oxidation", "setting": "[18]", "value": 10.2, "unit": "nM/min"},
      {"measurement": "NADH oxidation", "setting": "[19]", "value": 7.8, "unit": "nM/min"},
      {"measurement": "NADH oxidized", "setting": "[3]", "value": 10.5, "unit": "nM/min"},
      {"measurement": "Oxygen uptake", "setting": "[20]", "value": 0.52, "unit": "nM/min"},
      {"measurement": "NADH oxidation", "setting": "[21]", "value": 7.2, "unit": "nM/min"},
      {"measurement": "NADH oxidized", "setting": "[22]", "value": 1.2, "unit": "nM/min"},
      {"measurement": "Oxygen consumed", "setting": "[23]", "value": 0, "unit": "nM/min"},
      {"measurement": "Oxygen uptake", "setting": "[24]", "value": 0, "unit": "nM/min"},
      {"measurement": "Oxygen uptake", "setting": "[25]", "value": 0.28, "unit": "nM/min"},
      {"measurement": "NADH oxidation", "setting": "[26]", "value": 0, "unit": "nM/min"},
      {"measurement": "NADH oxidation", "setting": "[27]", "value": 6.5, "unit": "nM/min"},
      {"measurement": "IC50", "setting": "L1210 [5]", "value": 15, "unit": "nM"},
      {"measurement": "NADH oxidation", "setting": "[28]", "value": 5.5, "unit": "nM/min"},
      {"measurement": "Oxygen uptake", "setting": "[29]", "value": 0, "unit": "nM/min"}
    ]},
    {"smiles": "Cc1c2c[n+](C)ccc2c(C)c2c1c1cc(O)ccc1n2C", "values": [
      {"measurement": "LD0", "setting": "L1210 [2]", "value": 15, "unit": "mg/kg"},
      {"measurement": "ILS", "setting": "Mus musculus [30]", "value": 78, "unit": "%"},
      {"measurement": "NADH oxidized", "setting": "[3]", "value": 16.15, "unit": "nM/min"},
      {"measurement": "Oxygen consumed", "setting": "[8]", "value": 7.7, "unit": "nM/min"},
      {"measurement": "IC50", "setting": "L1210 [5]", "value": 41, "unit": "nM"}
    ]},
    {"smiles": "Cc1c2ccncc2c(C)c2c1[nH]c1ccccc12", "note": "[ELLIPTECINE]", "values": [
      {"measurement": "ILS", "setting": "Mus musculus [1]", "value": 68, "unit": "%"},
      {"measurement": "LD0", "setting": "L1210 [2]", "value": 50, "unit": "mg/kg"},
      {"measurement": "NADH oxidized", "setting": "[3]", "value": 0, "unit": "nM/min"},
      {"measurement": "Oxygen consumed", "setting": "[8]", "value": 0, "unit": "nM/min"},
      {"measurement": "IC50", "setting": "L1210 [5]", "value": 990, "unit": "nM"}
    ]},
    {"smiles": "Cc1c2cc[n+](C)cc2c(C)c2c1[nH]c1ccc(O)cc12", "note": "[ELLIPTINIUM]", "values": [
      {"measurement": "ILS", "setting": "Mus musculus [1]", "value": 62, "unit": "%"},
      {"measurement": "LD0", "setting": "L1210 [2]", "value": 5, "unit": "mg/kg"},
      {"measurement": "NADH oxidized", "setting": "[3]", "value": 12.2, "unit": "nM/min"},
      {"measurement": "Oxygen consumed", "setting": "[8]", "value": 0, "unit": "nM/min"},
      {"measurement": "IC50", "setting": "L1210 [5]", "value": 50, "unit": "nM"}
    ]}
  ]
}
